Experimental data as given in ChEMBL document CHEMBL1124250, “9-Benzyl-6-(dimethylamino)-9H-purines with antirhinovirus activity” (J Med Chem, 1988).

Experiments:
rhinovirus A1B [1] = assay: In vitro activity against Rhinovirus type 1B by plaque inhibition assay.; format: functional, organism-based, Enterovirus; conditions: Rhinovirus A
Enterovirus [2] = assay: Percent inhibition of plaque formation of Rhinovirus serotype 18 was measured at 4 uM of the compound; format: functional
Enterovirus [3] = assay: Percent inhibition of plaque formation of Rhinovirus serotype 8 was measured at 4 uM of the compound; format: functional
Enterovirus [4] = assay: Inhibitory concentration measured against Rhinovirus serotype 12; format: functional, organism-based
Enterovirus [5] = assay: Inhibitory concentration measured against Rhinovirus serotype 29; format: functional, organism-based
Enterovirus [6] = assay: Inhibitory concentration measured against Rhinovirus serotype 21; format: functional, organism-based
Enterovirus [7] = assay: Inhibitory concentration measured against Rhinovirus serotype 31; format: functional, organism-based
Enterovirus [8] = assay: Inhibitory concentration measured against Rhinovirus serotype 1A; format: functional, organism-based
Enterovirus [9] = assay: Inhibitory concentration measured against Rhinovirus serotype 19; format: functional, organism-based
Enterovirus [10] = assay: Inhibitory concentration measured against Rhinovirus serotype 3; format: functional, organism-based
Enterovirus [11] = assay: Inhibitory concentration measured against Rhinovirus serotype 14; format: functional, organism-based
Enterovirus [12] = assay: Inhibitory concentration measured against Rhinovirus serotype 16; format: functional, organism-based
Enterovirus [13] = assay: Inhibitory concentration measured against Rhinovirus serotype 15; format: functional, organism-based
Enterovirus [14] = assay: Inhibitory concentration measured against Rhinovirus serotype 13; format: functional, organism-based
Enterovirus [15] = assay: Inhibitory concentration measured against Rhinovirus serotype 30; format: functional, organism-based
Enterovirus [16] = assay: Inhibitory concentration measured against Rhinovirus serotype 9; format: functional, organism-based
Enterovirus [17] = assay: Inhibitory concentration measured against Rhinovirus serotype 5; format: functional, organism-based
Enterovirus [18] = assay: Inhibitory concentration measured against Rhinovirus serotype 1B; format: functional, organism-based
Enterovirus [19] = assay: Inhibitory concentration measured against Rhinovirus serotype 4; format: functional, organism-based
Enterovirus [20] = assay: Inhibitory concentration measured against Rhinovirus serotype 2; format: functional, organism-based
rhinovirus A1B [21] = assay: In vitro activity against rhinovirus type 1B was determined by plaque inhibition assay; - = Inactive at 50 ug/disk; format: functional, organism-based, Enterovirus
Method in brief: (§1)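 Rhinovirus 1B plaque inhibition run on M-HeLa cell monolayers, with compound applied on disks at 50 µg/disk. Compounds active or slightly active at this level went on to a plaque reduction assay for the 50% inhibitory concentration.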

Enterovirus [22] = assay: Inhibitory concentration measured against Rhinovirus serotype 8; format: functional, organism-based
Enterovirus [23] = assay: Inhibitory concentration measured against Rhinovirus serotype 18; format: functional, organism-based
Enterovirus [24] = assay: Percent inhibition of plaque formation of Rhinovirus serotype 14 was measured at 2.5 uM of the compound; format: functional
Enterovirus [25] = assay: Percent inhibition of plaque formation of Rhinovirus serotype 15 was measured at 2.5 uM of the compound; format: functional
Enterovirus [26] = assay: Percent inhibition of plaque formation of Rhinovirus serotype 31 was measured at 2.5 uM of the compound; format: functional
Enterovirus [27] = assay: Percent inhibition of plaque formation of Rhinovirus serotype 18 was measured at 5 uM of the compound; format: functional
Enterovirus [28] = assay: Percent inhibition of plaque formation of Rhinovirus serotype 29 was measured at 2.5 uM of the compound; format: functional
Enterovirus [29] = assay: Percent inhibition of plaque formation of Rhinovirus serotype 13 was measured at 5 uM of the compound; format: functional
rhinovirus A1B [30] = assay: In vitro activity against rhinovirus type 1B was determined by plaque inhibition assay; Inactive at 50 ug/disk, T=Toxic; format: functional, organism-based, Enterovirus; method in brief: as §1

Compound `CCc1ccc(Cn2cnc3c(N(C)C)nc(Cl)nc32)cc1` has an IC50 (rhinovirus A1B [1]) of 80 nM, an Inhibition (Enterovirus [2]) of 42% and an Inhibition (Enterovirus [3]) of 30%. For the same compound, the IC50 (Enterovirus [4]) was 7 µM, the IC50 (Enterovirus [5]) was 300 nM and the IC50 (Enterovirus [6]) was 8 µM. It also gave an IC50 (Enterovirus [7]) of 3.5 µM, an IC50 (Enterovirus [8]) of 500 nM and an IC50 (Enterovirus [9]) of 4.6 µM. The IC50 (Enterovirus [10]) was 4 µM, the IC50 (Enterovirus [11]) was 3.3 µM and the IC50 (Enterovirus [12]) was 200 nM. The IC50 (Enterovirus [13]) was 3.9 µM, the IC50 (Enterovirus [14]) was 4.9 µM and the IC50 (Enterovirus [15]) was 4 µM. It also gave an IC50 (Enterovirus [16]) of 400 nM, an IC50 (Enterovirus [17]) of 5.6 µM and an IC50 (Enterovirus [18]) of 80 nM. For the same compound, the IC50 (Enterovirus [19]) was 4 µM and the IC50 (Enterovirus [20]) was 2800 nM.
`CN(C)c1ncnc2c1ncn2Cc1ccc(F)cc1` was tested, and the IC50 (rhinovirus A1B [21]) was “Not Active”.
Compound `Cc1ccc(Cn2cnc3c(N(C)C)ncnc32)cc1` has an IC50 (rhinovirus A1B [1]) of 8600 nM.
`CC(C)S(=O)(=O)n1c(N)nc2ccc(/C(=N/O)c3ccccc3)cc21` [ENVIROXIME] was tested, and the IC50 (rhinovirus A1B [1]) was 40 nM.
`CN(C)c1ncnc2c1ncn2Cc1cccc(NC(=O)C(N)Cc2ccccc2)c1` (configuration not stated) was tested, and the IC50 (rhinovirus A1B [1]) was 17000 nM.
`CN(C)c1ncnc2c1ncn2Cc1cccc(C#N)c1` was tested, and the IC50 (rhinovirus A1B [21]) was “Not Active”.
`CN(C)c1ncnc2c1ncn2Cc1cccc(I)c1` was tested, and the IC50 (rhinovirus A1B [1]) was 6700 nM.
Compound `CN(C)c1nc(Cl)nc2c1ncn2Cc1ccc(Cl)c(Cl)c1` has an IC50 (rhinovirus A1B [1]) of 320 nM.
For `CN(C)c1ncnc2c1ncn2Cc1ccc(Cl)c(Cl)c1`, the IC50 (rhinovirus A1B [1]) was 2500 nM.
`CN(C)c1ncnc2c1ncn2Cc1cc(Cl)cc(Cl)c1` gave an IC50 (rhinovirus A1B [1]) of 4600 nM.
`CC(C)c1ccc(Cn2cnc3c(N(C)C)nc(Cl)nc32)cc1` showed an IC50 (rhinovirus A1B [1]) of 70 nM, an IC50 (Enterovirus [4]) of 3.4 µM and an IC50 (Enterovirus [5]) of 500 nM. The IC50 (Enterovirus [7]) was 4 µM, the IC50 (Enterovirus [22]) was 6 µM and the IC50 (Enterovirus [8]) was < 1000 nM. It also gave an IC50 (Enterovirus [9]) of 7 µM, an IC50 (Enterovirus [10]) of 7 µM and an IC50 (Enterovirus [11]) of 5.9 µM. It also gave an IC50 (Enterovirus [12]) of 200 nM, an IC50 (Enterovirus [13]) of 4.5 µM and an IC50 (Enterovirus [14]) of 5.8 µM. The IC50 (Enterovirus [23]) was 4.3 µM, the IC50 (Enterovirus [15]) was 8 µM and the IC50 (Enterovirus [16]) was < 1000 nM. For the same compound, the IC50 (Enterovirus [17]) was 8 µM, the IC50 (Enterovirus [18]) was 70 nM and the IC50 (Enterovirus [19]) was 6.1 µM. For the same compound, the IC50 (Enterovirus [20]) was 1200 nM.
`CN(C)c1nc(Cl)nc2c1ncn2Cc1ccc(Cl)cc1` showed an IC50 (rhinovirus A1B [1]) of 120 nM, an Inhibition (Enterovirus [24]) of 32% and an Inhibition (Enterovirus [25]) of 40%. The IC50 (Enterovirus [4]) was 5.4 µM, the Inhibition (Enterovirus [26]) was 42% and the IC50 (Enterovirus [6]) was > 5 µM. It also gave an Inhibition (Enterovirus [27]) of 35%, an IC50 (Enterovirus [22]) of 4.5 µM and an IC50 (Enterovirus [8]) of 3000 nM. For the same compound, the IC50 (Enterovirus [9]) was > 5 µM, the IC50 (Enterovirus [10]) was 3.1 µM and the Inhibition (Enterovirus [28]) was 31%. For the same compound, the Inhibition (Enterovirus [29]) was 12%, the IC50 (Enterovirus [15]) was > 2.5 µM and the IC50 (Enterovirus [16]) was 2100 nM. For the same compound, the IC50 (Enterovirus [17]) was 5.2 µM, the IC50 (Enterovirus [18]) was 120 nM and the IC50 (Enterovirus [19]) was > 2.5 µM. For the same compound, the IC50 (Enterovirus [20]) was 2500 nM.
`CN(C)c1nc(Cl)nc2c1ncn2Cc1cccc(N)c1` showed an IC50 (rhinovirus A1B [1]) of 13000 nM.
`Cc1cccc(Cn2cnc3c(N(C)C)nc(Cl)nc32)c1` gave an IC50 (rhinovirus A1B [1]) of 600 nM.
Work on `CN(C)c1ncnc2c1ncn2Cc1cccc(C(F)(F)F)c1` yielded an IC50 (rhinovirus A1B [1]) of 19600 nM.
With `CN(C)c1ncnc2c1ncn2Cc1ccc(OCc2ccccc2)cc1` the IC50 (rhinovirus A1B [21]) was “Not Active”.
`CN(C)c1nc(Cl)nc2c1ncn2Cc1ccc(N)cc1` gave an IC50 (rhinovirus A1B [1]) of 300 nM.
Compound `COc1ccc(Cn2cnc3c(N(C)C)nc(Cl)nc32)cc1` has an IC50 (rhinovirus A1B [1]) of 700 nM.
Work on `CN(C)c1ncnc2c1ncn2Cc1ccccc1` yielded an IC50 (rhinovirus A1B [1]) of 33000 nM.
`CN(C)c1ncnc2c1ncn2Cc1cccc(F)c1` gave an IC50 (rhinovirus A1B [1]) of 23000 nM.
`COc1ccc(Cn2cnc3c(N(C)C)ncnc32)cc1` gave an IC50 (rhinovirus A1B [1]) of 38000 nM.
In the case of `CN(C)c1ncnc2c1ncn2Cc1ccc([N+](=O)[O-])cc1`, the IC50 (rhinovirus A1B [21]) is reported as “Not Active”.
`CN(C)c1nc(Cl)nc2c1ncn2Cc1ccccc1` showed an IC50 (rhinovirus A1B [1]) of 820 nM.
In the case of `CN(C)c1ncnc2c1ncn2Cc1cccc(OCc2ccccc2)c1`, the IC50 (rhinovirus A1B [1]) is reported as 13000 nM.
With `CN(C)c1ncnc2c1ncn2Cc1cccc(Cl)c1` the IC50 (rhinovirus A1B [1]) was 30500 nM.
For `Cc1cccc(Cn2cnc3c(N(C)C)ncnc32)c1`, the IC50 (rhinovirus A1B [1]) was 32000 nM.
Work on `CN(C)c1ncnc2c1ncn2Cc1ccc(O)cc1` yielded an IC50 (rhinovirus A1B [1]) of 34000 nM.
In the case of `CN(C)c1ncnc2c1ncn2Cc1ccc(Cl)cc1`, the IC50 (rhinovirus A1B [1]) is reported as > 25000 nM.
`CC(=O)Nc1ccc(Cn2cnc3c(N(C)C)ncnc32)cc1` was tested, and the IC50 (rhinovirus A1B [21]) was “Not Active”.
Work on `COc1cccc(Cn2cnc3c(N(C)C)nc(Cl)nc32)c1` yielded an IC50 (rhinovirus A1B [1]) of 2000 nM.
Compound `CN(C)c1ncnc2c1ncn2Cc1cccc(N)c1` has an IC50 (rhinovirus A1B [1]) of 50000 nM.
In the case of `Cc1ccc(Cn2cnc3c(N(C)C)nc(Cl)nc32)cc1`, the IC50 (rhinovirus A1B [1]) is reported as 80 nM, the IC50 (Enterovirus [4]) is reported as 5.4 µM and the IC50 (Enterovirus [5]) is reported as > 5000 nM. For the same compound, the IC50 (Enterovirus [6]) was 5.6 µM, the IC50 (Enterovirus [7]) was 1.6 µM and the IC50 (Enterovirus [22]) was 13 µM. For the same compound, the IC50 (Enterovirus [8]) was 120 nM, the IC50 (Enterovirus [9]) was 14 µM and the IC50 (Enterovirus [10]) was 7.2 µM. The IC50 (Enterovirus [11]) was 7 µM, the IC50 (Enterovirus [12]) was 1000 nM and the IC50 (Enterovirus [13]) was 3.5 µM. It also gave an IC50 (Enterovirus [14]) of 2.3 µM, an IC50 (Enterovirus [23]) of 4 µM and an IC50 (Enterovirus [16]) of 2000 nM. It also gave an IC50 (Enterovirus [17]) of 6.2 µM, an IC50 (Enterovirus [18]) of 80 nM and an IC50 (Enterovirus [19]) of 4.6 µM. The IC50 (Enterovirus [20]) was 11000 nM.
`CN(C)c1ncnc2c1ncn2Cc1cccc([N+](=O)[O-])c1` was tested, and the IC50 (rhinovirus A1B [21]) was “Not Active”.
With `CN(C)c1ncnc2c1ncn2Cc1ccc(N)cc1` the IC50 (rhinovirus A1B [21]) was “Not Active”.
`CN(C)c1nc(Cl)nc2c1ncn2Cc1cccc(OCc2ccccc2)c1` was tested, and the IC50 (rhinovirus A1B [30]) was “Toxic”.
Work on `CN(C)c1nc(Cl)nc2c1ncn2Cc1cccc(Cl)c1` yielded an IC50 (rhinovirus A1B [1]) of 590 nM.
In the case of `COc1cccc(Cn2cnc3c(N(C)C)ncnc32)c1`, the IC50 (rhinovirus A1B [1]) is reported as 50000 nM.
Compound `CN(C)c1nc(Cl)nc2c1ncn2Cc1cccc(I)c1` has an IC50 (rhinovirus A1B [1]) of 360 nM.
`CN(C)c1ncnc2c1ncn2Cc1cccc(O)c1` was tested, and the IC50 (rhinovirus A1B [21]) was “Not Active”.
In the case of `CN(C)c1nc(Cl)nc2c1ncn2Cc1ccc2ccccc2c1`, the IC50 (rhinovirus A1B [1]) is reported as 1100 nM.
In the case of `CN(C)c1ncnc2c1ncn2Cc1cccc(Br)c1`, the IC50 (rhinovirus A1B [1]) is reported as 14400 nM.
`CN(C)c1nc(Cl)nc2c1ncn2Cc1ccc(C(C)(C)C)cc1` showed an IC50 (rhinovirus A1B [1]) of 440 nM.
For `CN(C)c1ncnc2c1ncn2Cc1ccc(C#N)cc1`, the IC50 (rhinovirus A1B [21]) was “Not Active”.
Compound `CN(C)c1nc(Cl)nc2c1ncn2Cc1ccc([N+](=O)[O-])cc1` has an IC50 (rhinovirus A1B [1]) of 510 nM.
